≈ marks a conversion by molar mass, not a printed value. Calls of active or inactive are those of the source. The calls are words filed in the database; no cut-off is given here.
What was measured:
NIH3T3 [1] = assay: Cytotoxicity against mouse NIH/3T3 cells after 48 hrs by MTT assay; format: cell-based; conditions: NIH3T3, 48 h
Outline: (§1)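 Cells seeded at 12,000 to 17,000 per well depending on line, incubated overnight, then given serial dilutions of ligand for 48 h. MTT at 2.5 mg/mL added for 4 h at 37 °C, formazan solubilized overnight (10% SDS, 45% dimethylformamide, pH 5.5), absorbance read at 595/690 nm. IC50 from log-dose response curves; mean ± SE of three independent assays.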

[2] = Cytotoxicity against human A2780AD cells after 48 hrs by MTT assay; format: functional, cell-based; outline: as §1
NIH3T3 [3] = assay: Cytotoxicity against mouse NIH/3T3 cells harboring MDR G185 after 48 hrs by MTT assay; format: functional, cell-based; conditions: NIH3T3, 48 h; outline: as §1
[4] = Ratio of IC50 for mouse NIH/3T3 cells harboring MDR G185 to IC50 for mouse NIH/3T3 cells
Outline: (§2)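 Relative resistance: IC50 in the P-gp overexpressing resistant line divided by IC50 in the parental line. Both IC50s came from the 48 h MTT assay (serial dilutions, absorbance at 595/690 nm, log-dose response curves, three independent assays).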

A2780 = assay: Cytotoxicity against human A2780 cells after 48 hrs by MTT assay; format: functional, cell-based; conditions: A2780, 48 h; outline: as §1
[5] = Ratio of IC50 for human A2780AD cells to IC50 for human A2780 cells; format: functional; outline: as §2
HL-60 [6] = assay: Cytotoxicity against human HL60 cells assessed as reduction in cell viability after 72 hrs by alamar blue assay; format: functional, cell-based; conditions: HL-60, 72 h
Outline: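 HL-60 at 300,000 cells/ml treated in triplicate with compound or vehicle (0.1% v/v DMSO) for 72 h. Cells then incubated in 10% (v/v) AlamarBlue and fluorescence read at excitation 544 nm, emission 590 nm. IC50 is the mean of at least three separate determinations.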

HCC827 [7] = assay: Cytotoxicity against human HCC827 cells assessed as reduction in cell survival at 0.1 to 10 uM after 50 to 60 hrs by MTT assay; format: functional, cell-based
B16-F10 = assay: Cytotoxicity against mouse B16F10 cells assessed as reduction in cell survival at 0.1 to 10 uM after 18 hrs by MTT assay; format: functional, cell-based
Outline: (§3)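 Seeded at 2,500 cells/well in medium with 10% serum. After adhesion, exposed to 0.1, 1 and 10 μM in medium with 5% serum for 18 h. Medium then replaced with fresh medium containing 1.2 mM MTT for 4 h; formazan dissolved in DMSO, absorbance at 540 nm. Results given as % of basal response.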

HL-60 [8] = assay: Cell cycle arrest in human HL60 cells assessed as accumulation of cells at G2/M phase at 10 uM after 24 hrs by propidium iodide staining-based flow cytometric analysis; format: functional
Outline: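 HL-60 exposed to 10 μM for 24 h, vehicle 0.1% DMSO. Cells plated at 2×10^5 cells/mL, stained in PBS with 0.1% sodium citrate, 0.1% NP40 and propidium iodide for 30 min at room temperature in the dark. DNA content by flow cytometry; G2/M fraction reported.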

PC-9 = assay: Cytotoxicity against human PC9 cells assessed as reduction in cell survival at 0.1 to 10 uM after 18 hrs by MTT assay; format: functional, cell-based; outline: as §3
A549 = assay: Cytotoxicity against human A549 cells assessed as reduction in cell survival at 0.1 to 10 uM after 18 hrs by MTT assay; format: functional, cell-based; outline: as §3
HCC827 [9] = assay: Cytotoxicity against human HCC827 cells assessed as reduction in cell survival at 0.1 to 10 uM after 18 hrs by MTT assay; format: functional, cell-based; outline: as §3
B16-F1 = assay: Cytotoxicity against mouse B16-F1 cells assessed as reduction in cell survival at 0.1 to 10 uM after 18 hrs by MTT assay; format: functional, cell-based; outline: as §3
GISTT1 = assay: Cytotoxicity against human GISTT1 cells assessed as reduction in cell viability at 1 uM after 48 hrs by alamar blue assay; format: functional, cell-based
Outline: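 GIST-T1 seeded at 4000 cells/well, exposed to 1 or 10 μM for 48 h; viability read by AlamarBlue.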

Tubulin (Homo sapiens) [10] = target: T1, Tubulin (Homo sapiens) (UniProt P68371+Q9H4B7+P0DPH7+P68366+Q13509+Q71U36+P04350+Q3ZCM7+P07437+P68363+Q9BQE3+Q6PEY2+Q13885+Q9BVA1+Q9BUF5); assay: Displacement of podophyllotoxin from tubulin (unknown origin) by ultracentrifugation method; format: protein-complex assay
Tubulin (Homo sapiens) [11] = target: T1, Tubulin (Homo sapiens); assay: Binding affinity to tubulin (unknown origin) by analytical ultracentrifugation
Tubulin (Homo sapiens) [12] = target: T1, Tubulin (Homo sapiens); assay: Inhibition of tubulin (unknown origin) polymerization at 27.5 uM measured over 70 mins by turbidity method; format: protein-complex assay
Outline: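 Tubulin at 25 µM in GAB buffer (10 mM sodium phosphate, 30% glycerol, 1 mM EGTA, 6 mM MgCl2, 1 mM GTP, pH 6.7) with 27.5 µM compound or DMSO vehicle. Turbidity is read at 355 nm for 70 min at 37 °C. Data are normalized to the initial stable absorbance plateau to correct for compound absorbance.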

[13] = Apparent solubility of compound in sodium phosphate buffer at 15 uM after 20 mins; format: physicochemical

## CC[C@]1(O)C[C@@H]2CN(CCc3c([nH]c4ccccc34)[C@@](C(=O)OC)(c3cc4c(cc3OC)N(C)[C@H]3[C@@](O)(C(=O)OC)[C@H](OC(C)=O)[C@]5(CC)C=CCN6CC[C@]43[C@@H]65)C2)C1 [VINBLASTINE]
NIH3T3 [1]
  IC50: 1 nM
[2]
  IC50: 44 nM
NIH3T3 [3]
  IC50: 70.4 nM
[4]
  Ratio IC50: 70.4
A2780
  IC50: 0.5 nM
[5]
  Ratio IC50: 88

## O=C1c2cccn2-c2cc3ccccc3cc2OC1c1cccc2cccnc12 (stereo not given)
HL-60 [6]
  IC50: 1080 nM

## CC(=O)OC1=C(c2cnc3ccccc3c2)Oc2cc3ccccc3cc2-n2cccc21
HCC827 [7]
  Activity: inactive
B16-F10
  Activity: inactive
HL-60 [6]
  IC50: 6460 nM
HL-60 [8]
  Activity: Active
PC-9
  Activity: inactive
A549
  Activity: inactive
HCC827 [9]
  Activity: inactive
B16-F1
  Activity: inactive

## CC(=O)NC1=C(c2cccc3ccccc23)Oc2cc3ccccc3cc2-n2cccc21
HL-60 [8]
  Activity: Active

## COc1cc2c(c(OC)c1OC)-c1ccc(OC)c(=O)cc1[C@@H](NC(C)=O)CC2 [COLCHICINE]
NIH3T3 [1]
  IC50: 25 nM
[2]
  IC50: 500 nM
NIH3T3 [3]
  IC50: 1120 nM
[4]
  Ratio IC50: 44.7
A2780
  IC50: 13.1 nM
[5]
  Ratio IC50: 38.2

## CN(C)C(=O)OC1=C(c2cccc3cccnc23)Oc2cc3ccccc3cc2-n2cccc21
HL-60 [6]
  IC50: 300 nM
GISTT1
  Activity: Active

## CCN(CC)CCCC(C)NC(=O)OC1=C(c2cccc3ccccc23)Oc2cc3ccccc3cc2-n2cccc21 (stereo not given)
HL-60 [8]
  Activity: Active

## O=C1c2cccn2-c2cc3ccccc3cc2OC1c1cccc2ncccc12 (stereo not given)
HL-60 [6]
  IC50: 2770 nM

## CCN(CC)C(=O)OC1=C(c2cccc3cccnc23)Oc2cc3ccccc3cc2-n2cccc21
HL-60 [6]
  IC50: 4580 nM

## CCc1ccc2cccc(C3=C(OC(=O)N(CC)CC)c4cccn4-c4cc5ccccc5cc4O3)c2n1
HL-60 [8]
  Activity: Active

## CCN(CC)CCCC(C)NC(=O)OC1=C(c2cccc3cccnc23)Oc2cc3ccccc3cc2-n2cccc21 (stereo not given)
NIH3T3 [1]
  IC50: 2300 nM
[2]
  IC50: 1350 nM
NIH3T3 [3]
  IC50: 2500 nM
HL-60 [8]
  Activity: Active
[4]
  Ratio IC50: 1.08
Tubulin (Homo sapiens) [10]
  inhibition: Active
Tubulin (Homo sapiens) [11]
  Kb: 114 ×10⁷ /M
A2780
  IC50: 1900 nM
Tubulin (Homo sapiens) [12]
  inhibition: Active
[13]
  solubility at 20 min, 15 µM: 2.89 µM (≈ 1.62 µg/mL)
[5]
  Ratio IC50: 0.71

## CC(=O)O[C@H]1C(=O)[C@@]2(C)[C@H]([C@H](OC(=O)c3ccccc3)[C@]3(O)C[C@H](OC(=O)[C@H](O)[C@@H](NC(=O)c4ccccc4)c4ccccc4)C(C)=C1C3(C)C)[C@]1(OC(C)=O)CO[C@@H]1C[C@@H]2O [PACLITAXEL]
NIH3T3 [1]
  IC50: 25 nM
[2]
  IC50: 700 nM
NIH3T3 [3]
  IC50: 4880 nM
[4]
  Ratio IC50: 195
A2780
  IC50: 3.3 nM
[5]
  Ratio IC50: 212.12

## CC(=O)OC1=C(c2cccc3cnccc23)Oc2cc3ccccc3cc2-n2cccc21
NIH3T3 [1]
  IC50: 375 nM
[2]
  IC50: 810 nM
NIH3T3 [3]
  IC50: 876 nM
[4]
  Ratio IC50: 2.33
Tubulin (Homo sapiens) [10]
  inhibition: Active
Tubulin (Homo sapiens) [11]
  Kb: 16 ×10⁷ /M
A2780
  IC50: 301 nM
Tubulin (Homo sapiens) [12]
  inhibition: Active
[13]
  solubility at 20 min, 15 µM: 0.22 µM (≈ 0.0921 µg/mL)
[5]
  Ratio IC50: 2.69

From ChEMBL document CHEMBL4382230, “Structure-activity relationships, biological evaluation and structural studies of novel pyrrolonaphthoxazepines as antitumor agents” (Eur J Med Chem, 2019)
